Measured values: ChEMBL document CHEMBL1126196, “Improvements in the minimum binding sequence of C5a: examination of His-67” (J Med Chem, 1992)
Square brackets hold non-standard residues; d marks the D form. Peptide text beside a SMILES is read from it. * marks the point of attachment. His(τ-Me) = Cn1cnc(C[C@H](N)C(=O)O)c1; His(π-Me) = Cn1cncc1C[C@H](N)C(=O)O; Hydrocinnamoyl = O=C(CCc1ccccc1)*; hPhe = N[C@@H](CCc1ccccc1)C(=O)O; Cha = N[C@@H](CC1CCCCC1)C(=O)O; Phg = N[C@H](C(=O)O)c1ccccc1

Assays:
Homo sapiens [1] = species on record: Homo sapiens; experiment: In vitro potency against polymorphonuclear leukocyte (PMNL) chemokinesis; type: functional
Summary of the method: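 PMNL chemokinesis run over half-log concentration steps based on the binding Ki; EC50 obtained by least-squares regression as the concentration giving 50% of that peptide's own maximal response.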

Homo sapiens [2] = species on record: Homo sapiens; experiment: In vitro agonist efficacy against polymorphonuclear leukocyte (PMNL) chemokinesis; parameters: concentration or dose not given beside the values
Cavia porcellus [3] = experiment: In vivo potency by its ability to cause evans blue dye leakage as a marker of increased vascular permeability when injected intradermally in guinea pig; type: functional, organism-based
[4] = target: T1, C5a anaphylatoxin chemotactic receptor 1 (Homo sapiens, UniProt P21730); experiment: Inhibitory activity against [125I]-rC5a binding to C5a anaphylatoxin chemotactic receptor in human polymorphonuclear leukocyte (PMNL) membranes
T1 sequence (P21730 whole entry): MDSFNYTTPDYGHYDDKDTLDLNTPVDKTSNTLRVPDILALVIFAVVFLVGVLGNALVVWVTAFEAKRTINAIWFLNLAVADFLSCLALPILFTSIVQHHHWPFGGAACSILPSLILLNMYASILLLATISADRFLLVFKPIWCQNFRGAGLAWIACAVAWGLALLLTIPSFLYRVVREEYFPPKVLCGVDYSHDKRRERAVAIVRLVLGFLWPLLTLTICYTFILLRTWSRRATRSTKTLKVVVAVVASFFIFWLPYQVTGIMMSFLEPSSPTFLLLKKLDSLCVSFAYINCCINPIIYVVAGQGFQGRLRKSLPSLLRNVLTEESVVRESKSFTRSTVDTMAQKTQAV
Summary of the method: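 Competition binding on human PMNL membrane fragments, peptides displacing ¹²⁵I-labelled recombinant C5a. Inhibition binding data converted to apparent dissociation constant (Ki) by the Cheng–Prusoff method.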

Cavia porcellus [5] = experiment: In vivo agonist efficacy by its ability to cause evans blue dye leakage as a marker of increased vascular permeability when injected intradermally in guinea pig; type: functional; parameters: concentration or dose not given beside the values
Summary of the method: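 Guinea pig, intradermal injection of peptide at a single high concentration; Evans blue dye leakage read as vascular permeability increase, compared with the maximal response to a control rC5a injection included in each test group.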

Compound	EC50 (Homo sapiens [1]) [µM]	Activity (Homo sapiens [2]) [%]	EC50 (Cavia porcellus [3]) [µM]	Ki [4] [µM]	Activity (Cavia porcellus [5]) [%]
CSCC[C@H](NC(=O)[C@H](CC(=O)O)NC(=O)[C@H](CCCCN)NC(=O)CCc1ccccc1)C(=O)N[C@@H](CCC(N)=O)C(=O)N[C@@H](CC(C)C)C(=O)NCC(=O)N[C@@H](CCCN=C(N)N)C(=O)O (Hydrocinnamoyl-KDMQLGR-OH)	0.8	84	–	–	–
CSCC[C@H](NC(=O)[C@H](CC(=O)O)NC(=O)[C@H](CCCCN)NC(=O)[C@@H](N)Cc1cccs1)C(=O)N[C@@H](CCC(N)=O)C(=O)N[C@@H](CC(C)C)C(=O)NCC(=O)N[C@@H](CCCN=C(N)N)C(=O)O [listing 1 of 2 here]	0.53	–	< 1000	–	–
CSCC[C@H](NC(=O)[C@H](CC(=O)O)NC(=O)[C@H](CCCCN)NC(=O)[C@@H](N)CCc1ccccc1)C(=O)N[C@@H](CCC(N)=O)C(=O)N[C@@H](CC(C)C)C(=O)NCC(=O)N[C@@H](CCCNC(=N)N)C(=O)O (H-[hPhe]KDMQLGR-OH)	–	–	–	36	–
CSCC[C@H](NC(=O)[C@H](CC(=O)O)NC(=O)[C@H](CCCCN)NC(=O)[C@H](N)Cc1ccccc1)C(=O)N[C@@H](CCC(N)=O)C(=O)N[C@@H](CC(C)C)C(=O)NCC(=O)N[C@@H](CCCN=C(N)N)C(=O)O	80	70	–	79	–
CSCC[C@H](NC(=O)[C@H](CC(=O)O)NC(=O)[C@H](CCCCN)NC(=O)[C@@H](N)c1ccccc1)C(=O)N[C@@H](CCC(N)=O)C(=O)N[C@@H](CC(C)C)C(=O)NCC(=O)N[C@@H](CCCN=C(N)N)C(=O)O (H-[Phg]KDMQLGR-OH) [listing 1 of 2 here]	10	–	–	31	–
CSCC[C@H](NC(=O)[C@H](CC(=O)O)NC(=O)[C@H](CCCCN)NC(=O)[C@@H](N)Cc1cn(C)cn1)C(=O)N[C@@H](CCC(N)=O)C(=O)N[C@@H](CC(C)C)C(=O)NCC(=O)N[C@@H](CCCNC(=N)N)C(=O)O (H-[His(τ-Me)]KDMQLGR-OH) [listing 1 of 2 here]	–	90	–	–	–
CSCC[C@H](NC(=O)[C@H](CC(=O)O)NC(=O)[C@H](CCCCN)NC(=O)[C@@H](N)Cc1cncn1C)C(=O)N[C@@H](CCC(N)=O)C(=O)N[C@@H](CC(C)C)C(=O)NCC(=O)N[C@@H](CCCN=C(N)N)C(=O)O (H-[His(π-Me)]KDMQLGR-OH)	110	88	–	180	–
H-ISFKDMQLGR-OH	0.72	76	< 100	–	54
H-HKDMQLGR-OH	110	129	–	–	–
H-LRANISFKDMQLGR-OH	1.6	133	< 300	0.81	116
Ac-FKDMQLGR-OH [listing 1 of 2 here]	–	76	–	–	–
CSCC[C@H](NC(=O)[C@H](CC(=O)O)NC(=O)[C@H](CCCCN)NC(=O)[C@@H](N)CC1CCCCC1)C(=O)N[C@@H](CCC(N)=O)C(=O)N[C@@H](CC(C)C)C(=O)NCC(=O)N[C@@H](CCCN=C(N)N)C(=O)O (H-[Cha]KDMQLGR-OH) [listing 1 of 2 here]	–	154	–	–	–
CSCC[C@H](NC(=O)[C@H](CC(=O)O)NC(=O)[C@H](CCCCN)NC(=O)[C@@H](N)CC1CCCCC1)C(=O)N[C@@H](CCC(N)=O)C(=O)N[C@@H](CC(C)C)C(=O)NCC(=O)N[C@@H](CCCN=C(N)N)C(=O)O (H-[Cha]KDMQLGR-OH) [listing 2 of 2 here]	3	–	–	–	–
CSCC[C@H](NC(=O)[C@H](CC(=O)O)NC(=O)[C@H](CCCCN)NC(=O)[C@@H](N)Cc1ccccc1)C(=O)N[C@@H](CCC(N)=O)C(=O)N[C@@H](CC(C)C)C(=O)NCC(=O)N[C@@H](CCCN=C(N)N)C(=O)O	0.46	132	< 1000	0.26	60
CSCC[C@H](NC(=O)[C@H](CC(=O)O)NC(=O)[C@H](CCCCN)NC(=O)[C@@H](N)CC1CCCCC1)C(=O)N[C@@H](CCC(N)=O)C(=O)N[C@@H](CC(C)C)C(=O)NCC(=O)N[C@@H](CCCNC(=N)N)C(=O)O (H-[Cha]KDMQLGR-OH)	–	–	–	13	–
CSCC[C@H](NC(=O)[C@H](CC(=O)O)NC(=O)[C@H](CCCCN)NC(=O)[C@@H](N)Cc1cccs1)C(=O)N[C@@H](CCC(N)=O)C(=O)N[C@@H](CC(C)C)C(=O)NCC(=O)N[C@@H](CCCN=C(N)N)C(=O)O [listing 2 of 2 here]	–	142	–	–	–
CSCC[C@H](NC(=O)[C@H](CC(=O)O)NC(=O)[C@H](CCCCN)NC(=O)[C@@H](N)CCc1ccccc1)C(=O)N[C@@H](CCC(N)=O)C(=O)N[C@@H](CC(C)C)C(=O)NCC(=O)N[C@@H](CCCN=C(N)N)C(=O)O (H-[hPhe]KDMQLGR-OH)	15	162	–	–	–
CSCC[C@H](NC(=O)[C@H](CC(=O)O)NC(=O)[C@H](CCCCN)NC(=O)CCc1ccccc1)C(=O)N[C@@H](CCC(N)=O)C(=O)N[C@@H](CC(C)C)C(=O)NCC(=O)N[C@@H](CCCNC(=N)N)C(=O)O (Hydrocinnamoyl-KDMQLGR-OH)	–	–	–	4.4	–
CSCC[C@H](NC(=O)[C@H](CC(=O)O)NC(=O)[C@H](CCCCN)NC(=O)[C@@H](N)Cc1cccs1)C(=O)N[C@@H](CCC(N)=O)C(=O)N[C@@H](CC(C)C)C(=O)NCC(=O)N[C@@H](CCCNC(=N)N)C(=O)O	–	–	–	2.1	–
CSCC[C@H](NC(=O)[C@H](CC(=O)O)NC(=O)[C@H](CCCCN)NC(=O)[C@@H](N)c1ccccc1)C(=O)N[C@@H](CCC(N)=O)C(=O)N[C@@H](CC(C)C)C(=O)NCC(=O)N[C@@H](CCCN=C(N)N)C(=O)O (H-[Phg]KDMQLGR-OH) [listing 2 of 2 here]	–	72	–	–	–
CSCC[C@H](NC(=O)[C@H](CC(=O)O)NC(=O)[C@H](CCCCN)NC(=O)[C@@H](N)Cc1cn(C)cn1)C(=O)N[C@@H](CCC(N)=O)C(=O)N[C@@H](CC(C)C)C(=O)NCC(=O)N[C@@H](CCCNC(=N)N)C(=O)O (H-[His(τ-Me)]KDMQLGR-OH) [listing 2 of 2 here]	17	–	–	58	–
H-ANISFKDMQLGR-OH	0.25	85	< 100	–	69
Ac-FKDMQLGR-OH [listing 2 of 2 here]	0.44	–	–	0.2	–
CSCC[C@H](NC(=O)[C@H](CC(=O)O)NC(=O)[C@H](CCCCN)NC(=O)[C@H](N)Cc1cccs1)C(=O)N[C@@H](CCC(N)=O)C(=O)N[C@@H](CC(C)C)C(=O)NCC(=O)N[C@@H](CCCN=C(N)N)C(=O)O	–	–	–	–	85
